The source made the active and inactive calls.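 How the source made its calls, unless noted: active means viability at or under a set limit in both replicates, limit being median viability minus 3 SD (cut at about 48% in these data, passing the limit was not always enough); inconclusive means at or under the limit in just one replicate; inactive means at or above the limit in both replicates.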
Key:
[1] = Her2 expression decrease, cell viability multiplex – SKBR3 breast tumor cells, AlphaScreen, ATP viability, primary screen (AID 461;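 active means Her2 level under about 52% in both replicate screens, with viability over 70% of control, limit read from the data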;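 on Her2 level: lower value means less Her2 protein in the cells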;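 on viability: percent of carrier control wells set as 100% viability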); settings: SKBR3 Her2 protein level, 18-24 h, measured here: SKBR3 viability, ATP luminescence, at 10 µM
[2] = biological target: Receptor tyrosine-protein kinase erbB-2 (Homo sapiens) (UniProt P04626); assay: as above; settings: 18-24 h, at 10 µM, stronger effect = lower value
Chain of Receptor tyrosine-protein kinase erbB-2 (Homo sapiens) (P04626 whole entry, looked up): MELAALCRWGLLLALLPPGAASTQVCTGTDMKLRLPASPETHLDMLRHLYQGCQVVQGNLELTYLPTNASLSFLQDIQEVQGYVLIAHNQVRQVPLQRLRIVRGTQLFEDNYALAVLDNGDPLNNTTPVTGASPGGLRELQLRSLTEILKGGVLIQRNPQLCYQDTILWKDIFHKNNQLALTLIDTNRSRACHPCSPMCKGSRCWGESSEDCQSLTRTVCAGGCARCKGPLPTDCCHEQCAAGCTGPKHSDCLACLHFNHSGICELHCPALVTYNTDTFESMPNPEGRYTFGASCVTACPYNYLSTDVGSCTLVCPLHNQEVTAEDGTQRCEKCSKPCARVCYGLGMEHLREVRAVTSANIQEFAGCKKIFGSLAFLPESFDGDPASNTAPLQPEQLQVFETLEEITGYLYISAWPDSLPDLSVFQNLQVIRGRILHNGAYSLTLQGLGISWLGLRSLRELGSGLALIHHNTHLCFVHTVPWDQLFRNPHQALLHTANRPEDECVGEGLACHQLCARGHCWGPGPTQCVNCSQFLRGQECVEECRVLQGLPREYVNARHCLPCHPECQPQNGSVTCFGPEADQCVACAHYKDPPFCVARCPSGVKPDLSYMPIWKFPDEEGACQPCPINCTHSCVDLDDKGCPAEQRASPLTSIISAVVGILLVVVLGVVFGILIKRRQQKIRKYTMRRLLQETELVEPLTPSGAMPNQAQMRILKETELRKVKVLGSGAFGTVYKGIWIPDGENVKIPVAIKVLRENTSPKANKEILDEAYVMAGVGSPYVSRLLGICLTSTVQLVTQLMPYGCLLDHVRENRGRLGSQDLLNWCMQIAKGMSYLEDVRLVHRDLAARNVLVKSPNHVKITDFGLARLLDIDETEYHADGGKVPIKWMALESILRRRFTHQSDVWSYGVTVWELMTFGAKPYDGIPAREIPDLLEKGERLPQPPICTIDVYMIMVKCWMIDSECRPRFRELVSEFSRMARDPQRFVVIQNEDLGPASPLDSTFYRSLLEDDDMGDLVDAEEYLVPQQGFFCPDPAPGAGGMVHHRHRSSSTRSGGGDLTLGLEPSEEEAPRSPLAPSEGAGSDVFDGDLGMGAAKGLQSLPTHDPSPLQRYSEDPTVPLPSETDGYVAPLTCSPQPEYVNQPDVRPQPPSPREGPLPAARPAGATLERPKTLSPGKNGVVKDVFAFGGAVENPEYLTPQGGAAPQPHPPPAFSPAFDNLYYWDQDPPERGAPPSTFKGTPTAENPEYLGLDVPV

[3] = reduced viability of SK-BR-3 breast cancer cells – cell-based, 24 h, human, pilot screen (AID 572;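 active means viability at or below 10% of carrier control in both of two separate runs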;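 further: compound exposure lasted between 18 and 24 h rather than exactly 24 h; 100% = carrier-treated control wells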); settings: SK-BR-3 viability, CellTiter-Glo luminescence, at 10 µM, stronger effect = lower value
[4] = HUVEC growth inhibition – cell-based, human, primary screen (AID 575;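 active means viability at or below 30% in both replicate assays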;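 further: 100% = median of untreated cell wells with 0.1% DMSO on each plate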); settings: HUVEC proliferation, CellTiter-Glo luminescence, 72 h; at 10 µM; stronger effect = lower value
In short: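 Test system – primary HUVEC, no more than 12 passages · Dosing – one dose, 10 µM final, 0.1% DMSO · Times – 72 h treatment at 37 °C · Measured by – ATP-based CellTiter-Glo luminescent read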

[5] = H69AR cell proliferation blockers – human, duplicate replicates, primary screen (AID 580); settings: H69AR lung tumor cells viability, ATP luminescence, 72 h; at 10 µM; stronger effect = lower value;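 further: 100% = mean luminescence of untreated wells and 0% = no signal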
[6] = MRP1 drug-resistance reversers in H69AR cells – cell-based, doxorubicin co-treatment, pilot screen (AID 601;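 active means viability loss from added drug above about 55%, and viability with drug at most 40%, in both replicates, limit read from the data, passing the limit was not always enough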); settings: CellTiter-Glo, 72 h, at 10 µM; for differential viability (reversal): stronger effect = higher value
[7] = yeast transport mutant growth inhibition pilot in 384-well plates, post-Golgi transport modulator project (AID 636; in the data active means inhibition above about 31%); settings: absorbance 615 nm, about 18 h, stronger effect = higher value
[8] = growth suppression of yeast trafficking mutant, preliminary HTS, modulators of trafficking downstream of Golgi apparatus project, 1536-format plate, OD 615 nm (AID 637; in the data active means inhibition above about 30%); settings: yeast transport mutant growth, absorbance 615 nm, 18 h; stronger effect = higher value
[9] = H69AR cells + 2 uM doxorubicin, measured here: viability with 2 uM doxorubicin, stronger effect = lower value
[10] = H69AR cells, compound alone cytotoxicity

Structure (SMILES)	viability [1] [%]	Her2 level [2]	viability [3]	viability [4]	viability [5]	differential viability (reversal) ([6]; H69AR cells + 2 uM doxorubicin)	viability [6, 9] [%]	viability [6, 10] [%]	inhibition [7]	inhibition [8]
COCCn1c(NCc2ccc(C)cc2)nc2c1c(=O)[nH]c(=O)n2C	108	87.5% (inactive)	108% (inactive)	87.2% (inactive)	107% (inactive)	7.44% (inactive)	99.5	107	-2.27% (inactive)	-1.29% (inactive)
COCc1cc(C)nc(SCC(=O)Nc2cccc(C)c2C)c1C#N	103	95.5% (inactive)	103% (inactive)	82.3% (inactive)	94.4% (inactive)	11.9% (inactive)	82.5	94.4	-3.16% (inactive)	-0.48% (inactive)
CCOC(=O)CSc1nnc([C@H](C)NC(=O)OC(C)(C)C)o1	104	97% (inactive)	104% (inactive)	107% (inactive)	106% (inactive)	20.2% (inactive)	85.7	106	-5.58% (inactive)	-10.2% (inactive)
COc1ccc(-c2noc(CN3CCC(Cc4ccccc4)CC3)n2)cc1	94	112% (inactive)	94% (inactive)	87.5% (inactive)	93.5% (inactive)	4.6% (inactive)	88.9	93.5	-4.8% (inactive)	-3.39% (inactive)
Cc1ccc(C(=O)C2COC(=O)C2)cc1 (stereo not given)	109	80.5% (inactive)	109% (inactive)	95.7% (inactive)	85.3% (inactive)	3.12% (inactive)	82.2	85.3	-1.97% (inactive)	-4.84% (inactive)
CCOC(=O)Cn1c(=N)n(CCOc2cccc(C)c2)c2ccccc21	121	106% (inactive)	121% (inactive)	99.6% (inactive)	85.9% (inactive)	1% (inactive)	84.9	85.9	-6.67% (inactive)	-0.79% (inactive)
Cc1n[nH]c(C)c1S(=O)(=O)N1CCN(c2ccccn2)CC1	99.5	108% (inactive)	99.5% (inactive)	111% (inactive)	103% (inactive)	3.44% (inactive)	99.8	103	-0.26% (inactive)	-4.29% (inactive)
Cc1ccc(CNC(=O)C2CCN(S(=O)(=O)c3c(C)noc3C)CC2)cc1	100	102% (inactive)	100% (inactive)	106% (inactive)	104% (inactive)	6.84% (inactive)	97.4	104	-0.53% (inactive)	-4.44% (inactive)
COc1cccc(-n2nc(C(=O)Nc3ccc4c(c3)OCO4)c3ccccc3c2=O)c1	109	80.5% (inactive)	109% (inactive)	85.1% (inactive)	92.2% (inactive)	5.91% (inactive)	86.3	92.2	-2.16% (inactive)	-1.27% (inactive)
CCOc1ccccc1N1CCN(c2nc(N)c(C#N)c(CC#N)c2C#N)CC1	108	74.5% (inactive)	108% (inactive)	70.7% (inactive)	61.7% (inactive)	-22.8% (inactive)	84.5	61.7	-4.34% (inactive)	5.64% (inactive)
CCOC(=O)CN(C(=O)CSc1nnc(-c2ccncc2)n1CCCN(C)C)c1ccccc1	107	98.5% (inactive)	107% (inactive)	106% (inactive)	87.6% (inactive)	9.5% (inactive)	78.1	87.6	-5.19% (inactive)	1.9% (inactive)
O=C(Nc1ccc(Br)cc1F)c1sccc1-n1cccc1	87.5	72.5% (inactive)	87.5% (inactive)	93.5% (inactive)	83.1% (inactive)	1.42% (inactive)	81.7	83.1	-5.66% (inactive)	-8.67% (inactive)
C=C(C)c1cccc(C(C)(C)NC(=O)Nc2ncccn2)c1	97.5	107% (inactive)	97.5% (inactive)	81% (inactive)	66.7% (inactive)	-9% (inactive)	75.7	66.7	-4.08% (inactive)	-4.73% (inactive)
CCOC(=O)Cc1csc(NC(=O)CN(C)S(=O)(=O)c2ccc3c(c2)CCC(=O)N3)n1	108	109% (inactive)	108% (inactive)	97.5% (inactive)	100% (inactive)	6.38% (inactive)	93.7	100	-4% (inactive)	0.82% (inactive)
Cc1occc1C(=O)Nc1ccccc1NC(=O)c1ccoc1C	96.5	101% (inactive)	96.5% (inactive)	90.9% (inactive)	100% (inactive)	8.43% (inactive)	92	100	-4.67% (inactive)	0.48% (inactive)
Cn1nnnc1SCC(=O)NCc1ccco1	95	110% (inactive)	95% (inactive)	91.8% (inactive)	95.8% (inactive)	9.46% (inactive)	86.3	95.8	1.2% (inactive)	-6.72% (inactive)

Reference: PubChem BioAssay
